Results from ChEMBL document CHEMBL1143542, “Structure-activity relationships of bivalent aminoglycosides and evaluation of their microbiological activities” (2005).
≈ marks a conversion by molar mass, not a printed value.

Columns and labels:
[1] = tested on: Staphylococcus aureus; experiment: In vitro minimum inhibitory concentration against Staphylococcus aureus MRSA 3359; format: functional
How it was run: (§1)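 Broth microdilution following CLSI M100-S12. Stocks were 10 mg/mL in water, diluted in Mueller–Hinton broth to a top level of 128, then serially 2-fold in plates. Bacteria in cation-adjusted Mueller–Hinton broth were mixed 1:1 with drug and incubated 16–20 h at 35 °C. MIC was the lowest concentration with no visible growth. Run in duplicate with no-antibiotic and no-inoculum (sterility) controls.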

[2] = tested on: Enterococcus faecalis; experiment: In vitro minimum inhibitory concentration against Enterococcus faecalis 29212; format: functional; how it was run: as §1
[3] = tested on: Staphylococcus aureus; experiment: In vitro minimum inhibitory concentration against Staphylococcus aureus ATCC 29213; format: functional; how it was run: as §1
[4] = tested on: Pseudomonas aeruginosa; experiment: In vitro minimum inhibitory concentration against Pseudomonas aeruginosa ATCC 27853; format: functional; how it was run: as §1
[5] = tested on: Pseudomonas aeruginosa; experiment: In vitro minimum inhibitory concentration against Pseudomonas aeruginosa PAO-1; format: functional; how it was run: as §1
[6] = tested on: Escherichia coli; experiment: In vitro minimum inhibitory concentration against Escherichia coli ATCC 25922; format: functional; how it was run: as §1
[7] = tested on: Pseudomonas aeruginosa; experiment: In vitro minimum inhibitory concentration against Pseudomonas aeruginosa PAO-1 Minimum inhibitory concentration against Pseudomonas aeruginosa PAO-1; format: functional; how it was run: as §1
[8] = tested on: Pseudomonas aeruginosa; experiment: Susceptibility testing against Pseudomonas aeruginosa PAE_NUH01; R=Resistant; format: functional, organism-based
How it was run: (§2)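 Disk diffusion susceptibility profiling of P. aeruginosa reference and clinical isolates against empirically used antipseudomonal antibiotics. Each isolate was categorised as susceptible, intermediate or resistant.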

[9] = tested on: Pseudomonas aeruginosa; experiment: Susceptibility testing against Pseudomonas aeruginosa PAE_NUH06; R=Resistant; format: functional, organism-based; how it was run: as §2
[10] = tested on: Pseudomonas aeruginosa; experiment: Susceptibility testing against Pseudomonas aeruginosa PAE_NUH22; S=Susceptible; format: functional, organism-based
How it was run: (§3)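 Disk diffusion susceptibility profiling against a panel of empirically used antipseudomonal antibiotics. Each strain was categorised as susceptible (S) or intermediate (I).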

[11] = tested on: Pseudomonas aeruginosa; experiment: Susceptibility testing against Pseudomonas aeruginosa PAE_NUH17; S=Susceptible; format: functional, organism-based; how it was run: as §3
[12] = tested on: Pseudomonas aeruginosa; experiment: Susceptibility testing against Pseudomonas aeruginosa PAE_NUH18; S=Susceptible; format: functional, organism-based; how it was run: as §3
[13] = tested on: Pseudomonas aeruginosa; experiment: Susceptibility testing against Pseudomonas aeruginosa PAE_NUH19; S=Susceptible; format: functional, organism-based; how it was run: as §3
[14] = tested on: Pseudomonas aeruginosa; experiment: Susceptibility testing against Pseudomonas aeruginosa PAE_NUH04; R=Resistant; format: functional, organism-based; how it was run: as §2
[15] = tested on: Pseudomonas aeruginosa; experiment: Susceptibility testing against Pseudomonas aeruginosa PAE_NUH07; S=Susceptible; format: functional, organism-based; how it was run: as §3
[16] = tested on: Pseudomonas aeruginosa; experiment: Susceptibility testing against Pseudomonas aeruginosa PAE_NUH24; S=Susceptible; format: functional, organism-based; how it was run: as §3
[17] = tested on: Pseudomonas aeruginosa; experiment: Susceptibility testing against Pseudomonas aeruginosa ATCC 27853; S=Susceptible; format: functional, organism-based; how it was run: as §3
[18] = tested on: Pseudomonas aeruginosa; experiment: Susceptibility testing against Pseudomonas aeruginosa PAE_NUH23; S=Susceptible; format: functional, organism-based; how it was run: as §3
[19] = tested on: Pseudomonas aeruginosa; experiment: Susceptibility testing against Pseudomonas aeruginosa PAE_NUH20; S=Susceptible; format: functional, organism-based; how it was run: as §3
[20] = tested on: Pseudomonas aeruginosa; experiment: Susceptibility testing against Pseudomonas aeruginosa PAE_NUH02; R=Resistant; format: functional, organism-based; how it was run: as §2
[21] = tested on: Pseudomonas aeruginosa; experiment: Susceptibility testing against Pseudomonas aeruginosa PAE_NUH25; S=Susceptible; format: functional, organism-based; how it was run: as §3
[22] = tested on: Pseudomonas aeruginosa; experiment: Susceptibility testing against Pseudomonas aeruginosa PAE_NUH03; R=Resistant; format: functional, organism-based; how it was run: as §2
[23] = tested on: Pseudomonas aeruginosa; experiment: Susceptibility testing against Pseudomonas aeruginosa PAE_NUH05; R=Resistant; format: functional, organism-based; how it was run: as §2
[24] = tested on: Pseudomonas aeruginosa; experiment: Susceptibility testing against Pseudomonas aeruginosa PAE_NUH21; S=Susceptible; format: functional, organism-based; how it was run: as §3

SMILES | MIC [1] [µg/mL] | MIC [2] [µg/mL] | MIC [3] [µg/mL] | MIC [4] [µg/mL] | MIC [5] [µg/mL] | MIC [6] [µg/mL] | MIC [7] [µg/mL] | also measured
CCN(CCN(CC)C[C@@H](O)CO[C@@H]1[C@@H](O)[C@H](N)C[C@H](N)[C@H]1O[C@H]1O[C@H](CN)[C@@H](O)[C@H](O)[C@H]1N)C[C@@H](O)CO[C@@H]1[C@@H](O)[C@H](N)C[C@H](N)[C@H]1O[C@H]1O[C@H](CN)[C@@H](O)[C@H](O)[C@H]1N | > 50 | > 50 | > 50 | > 50 | > 50 | > 50 | – | –
CN(CCCCN(C)C[C@@H](O)CO[C@@H]1[C@@H](O)[C@H](N)C[C@H](N)[C@H]1O[C@H]1O[C@H](CN)[C@@H](O)C[C@H]1N)C[C@H](O)CO[C@@H]1[C@@H](O)[C@H](N)C[C@H](N)[C@H]1O[C@H]1O[C@H](CN)[C@@H](O)[C@H](O)[C@H]1N | 32 (≈ 37.3 µM) | > 50 | 2 (≈ 2.33 µM) | 16 (≈ 18.7 µM) | – | 16 (≈ 18.7 µM) | 16 (≈ 18.7 µM) | –
CCN(CCCN(CC)C[C@@H](O)CO[C@@H]1[C@@H](O)[C@H](N)C[C@H](N)[C@H]1O[C@H]1O[C@H](CN)[C@@H](O)[C@H](O)[C@H]1N)C[C@@H](O)CO[C@@H]1[C@@H](O)[C@H](N)C[C@H](N)[C@H]1O[C@H]1O[C@H](CN)[C@@H](O)[C@H](O)[C@H]1N | 50 (≈ 56.4 µM) | > 50 | 3.1 (≈ 3.49 µM) | 6.3 (≈ 7.1 µM) | 6.3 (≈ 7.1 µM) | 12.5 (≈ 14.1 µM) | – | –
NC[C@H]1O[C@H](O[C@H]2[C@H](OC[C@@H](O)CNCCCCNC[C@@H](O)CO[C@@H]3[C@@H](O)[C@H](N)C[C@H](N)[C@H]3O[C@H]3O[C@H](CN)[C@@H](O)C[C@H]3N)[C@@H](O)[C@H](N)C[C@@H]2N)[C@H](N)[C@@H](O)[C@@H]1O | 16 (≈ 19.3 µM) | 32 (≈ 38.6 µM) | 2 (≈ 2.41 µM) | 4 (≈ 4.83 µM) | – | 16 (≈ 19.3 µM) | 4 (≈ 4.83 µM) | –
CN(CCCCCCN(C)C[C@@H](O)CO[C@@H]1[C@@H](O)[C@H](N)C[C@H](N)[C@H]1O[C@H]1O[C@H](CN)[C@@H](O)[C@H](O)[C@H]1N)C[C@@H](O)CO[C@@H]1[C@@H](O)[C@H](N)C[C@H](N)[C@H]1O[C@H]1O[C@H](CN)[C@@H](O)[C@H](O)[C@H]1N | > 50 | > 50 | 6.3 (≈ 6.99 µM) | 12.5 (≈ 13.9 µM) | – | 25 (≈ 27.7 µM) | 50 (≈ 55.5 µM) | –
NC[C@H]1O[C@H](O[C@H]2[C@H](OC[C@H](O)CN3CCCN(C[C@@H](O)CO[C@@H]4[C@@H](O)[C@H](N)C[C@H](N)[C@H]4O[C@H]4O[C@H](CN)[C@@H](O)[C@H](O)[C@H]4N)CC3)[C@@H](O)[C@H](N)C[C@@H]2N)[C@H](N)[C@@H](O)[C@@H]1O | > 50 | > 50 | 12.5 (≈ 14.6 µM) | 12.5 (≈ 14.6 µM) | 50 (≈ 58.3 µM) | 50 (≈ 58.3 µM) | – | –
NCC[C@H](O)C(=O)N[C@@H]1C[C@H](N)[C@@H](O[C@H]2O[C@H](CN)[C@@H](O)[C@H](O)[C@H]2O)[C@H](O)[C@H]1O[C@H]1O[C@H](CO)[C@@H](O)[C@H](N)[C@H]1O | – | – | – | – | – | – | – | Activity [8]: Resistant; Activity [9]: Resistant; Activity [10]: Susceptible; Activity [11]: Susceptible; Activity [12]: Susceptible; Activity [13]: Susceptible; Activity [14]: Resistant; Activity [15]: Susceptible; Activity [16]: Susceptible; Activity [17]: Susceptible; Activity [18]: Susceptible; Activity [19]: Susceptible; Activity [20]: Resistant; Activity [21]: Susceptible; Activity [22]: Resistant; Activity [23]: Resistant; Activity [24]: Susceptible
CN(CCOCCOCCN(C)C[C@@H](O)CO[C@@H]1[C@@H](O)[C@H](N)C[C@H](N)[C@H]1O[C@H]1O[C@H](CN)[C@@H](O)[C@H](O)[C@H]1N)C[C@@H](O)CO[C@@H]1[C@@H](O)[C@H](N)C[C@H](N)[C@H]1O[C@H]1O[C@H](CN)[C@@H](O)[C@H](O)[C@H]1N | > 50 | > 50 | > 50 | > 50 | – | > 50 | > 50 | –
